# Results taken from article PMC3726261 (Cancer, 2012).
# Tests used:
# [1] = tested on: human colorectal tumor xeno-grafts; conditions: human colorectal tumor xeno-grafts in nude rodents; cited from earlier work
# cancer cell growth = conditions: inhibition of cancer cell growth; cited from earlier work
# [2] = Pharmacokinetics: plasma R-150033 by LC-MS/MS after oral efatutazone; format: in vivo, human
# Summary of the method: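 Adults with advanced solid malignancies took oral doses twice daily in 21-day cycles, in cohorts of 3 to 6 at 0.10–1.15 mg. Plasma was sampled at baseline and 0.5, 1, 2, 3, 4, 6 and 8–10 h after the first dose on day 1 of cycles 1 and 2. Active metabolite R-150033 was measured by validated LC-MS/MS. AUC, Cmax and Tmax were derived; accumulation was AUC0-tau/AUC0–12, and steady state was judged from trough levels.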
# PPAR response element = conditions: cited from earlier work
# [3] = in vivo; cited from earlier work
# [4] = tested on: metastatic or advanced solid malignancy; assay: Tumor response; format: in vivo, human
# [5] = tested on: human pancreatic and anaplastic thyroid tumor-cell cultures; conditions: cited from earlier work
# adiponectin = assay: Plasma adiponectin; format: in vivo, human
# Summary of the method: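 Blood was drawn at baseline (before cycle 1) and every 3 weeks thereafter from patients with advanced solid malignancies given oral drug twice daily at 0.10–1.15 mg in 21-day cycles. Plasma adiponectin was quantified by solid-phase quantitative sandwich enzyme immunoassay. A population pharmacokinetic/adiponectin model using data from every patient defined the dose–response relation and predicted the increase relative to pretreatment.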
# [6] = PPAR response element activation
# [7] = Patient 0020, Myxoid liposarcoma, 0.75 mg
smiles,measurement,setting,value
Cc1cc(Oc2ccc3nc(COc4ccc(CC5SC(=O)NC5=O)cc4)n(C)c3c2)cc(C)c1N (stereo not shown) [Efatutazone],Growth of tumor xenografts,[1],inhibits
same,Potency relative to rosiglitazone,cancer cell growth,at least 50 ×
same,Potency relative to troglitazone,cancer cell growth,≥ 500 ×
same,Dose proportionality of exposure (AUC and Cmax),"[2]; 0.10 to 1.15 mg twice daily, single and multiple doses",approximately dose proportional
same,Time to steady-state levels,"[2]; based on trough plasma concentrations, twice daily",by week 1 of cycle 2
same,Potency relative to rosiglitazone,PPAR response element; [6],at least 50 ×
same,Potency relative to troglitazone,PPAR response element; [6],≥ 500 ×
same,PPAR subtype selectivity of transcription activation,"PPAR response element; background statement, no reference given",selectively activates PPARγ-mediated transcription with little effect on other PPAR subtypes
same,Tolerability of single dose,[3],well tolerated
same,No. of patients with stable disease or partial response,[4]; 0.10 mg cohort (n = 6),3
same,"Treatment duration in patients with SD/PR, Maximum",[4]; 0.10 mg cohort (n = 6),294 days
same,"Treatment duration in patients with SD/PR, Median",[4]; 0.10 mg cohort (n = 6),67.0 days
same,"Treatment duration in patients with SD/PR, Minimum",[4]; 0.10 mg cohort (n = 6),66 days
same,No. of patients with stable disease or partial response,[4]; 0.15 mg cohort (n = 3),2
same,"Treatment duration in patients with SD/PR, Maximum",[4]; 0.15 mg cohort (n = 3),178 days
same,"Treatment duration in patients with SD/PR, Median",[4]; 0.15 mg cohort (n = 3),176.0 days
same,"Treatment duration in patients with SD/PR, Minimum",[4]; 0.15 mg cohort (n = 3),173 days
same,No. of patients with stable disease or partial response,[4]; 0.25 mg cohort (n = 4),0
same,No. of patients with stable disease or partial response,[4]; 0.35 mg cohort (n = 3),1
same,"Treatment duration in patients with SD/PR, Maximum",[4]; 0.35 mg cohort (n = 3),84 days
same,"Treatment duration in patients with SD/PR, Median",[4]; 0.35 mg cohort (n = 3),84.0 days
same,"Treatment duration in patients with SD/PR, Minimum",[4]; 0.35 mg cohort (n = 3),84 days
same,No. of patients with stable disease or partial response,[4]; 0.50 mg cohort (n = 6),3
same,"Treatment duration in patients with SD/PR, Maximum",[4]; 0.50 mg cohort (n = 6),336 days
same,"Treatment duration in patients with SD/PR, Median",[4]; 0.50 mg cohort (n = 6),126.0 days
same,"Treatment duration in patients with SD/PR, Minimum",[4]; 0.50 mg cohort (n = 6),74 days
same,No. of patients with stable disease or partial response,[4]; 0.75 mg cohort (n = 3),1
same,"Treatment duration in patients with SD/PR, Maximum",[4]; 0.75 mg cohort (n = 3),690 days
same,"Treatment duration in patients with SD/PR, Median",[4]; 0.75 mg cohort (n = 3),690.0 days
same,"Treatment duration in patients with SD/PR, Minimum",[4]; 0.75 mg cohort (n = 3),690 days
same,No. of patients with stable disease or partial response,[4]; 1.15 mg cohort (n = 3),1
same,"Treatment duration in patients with SD/PR, Maximum",[4]; 1.15 mg cohort (n = 3),84 days
same,"Treatment duration in patients with SD/PR, Median",[4]; 1.15 mg cohort (n = 3),84.0 days
same,"Treatment duration in patients with SD/PR, Minimum",[4]; 1.15 mg cohort (n = 3),84 days
same,Patients with stable disease lasting ≥60 days,[4]; 10 of 27 evaluable patients,37%
same,Number of sustained partial responses,[4]; 27 evaluable patients,1
same,No. of patients with stable disease or partial response,[4]; Overall (N = 27),11
same,"Treatment duration in patients with SD/PR, Maximum",[4]; Overall (N = 27),690 days
same,"Treatment duration in patients with SD/PR, Median",[4]; Overall (N = 27),126.0 days
same,"Treatment duration in patients with SD/PR, Minimum",[4]; Overall (N = 27),66 days
same,Treatment Duration,"[4]; Patient 0001, Thymoma, 0.10 mg, stable disease",67 days
same,Treatment Duration,"[4]; Patient 0002, Carcinoma of unknown origin, 0.10 mg, stable disease",66 days
same,Treatment Duration,"[4]; Patient 0005, Cancer of the peritoneum, 0.10 mg, stable disease",294 days
same,Treatment Duration,"[4]; Patient 0007, Colorectal carcinoma, 0.15 mg, stable disease",173 days
same,Treatment Duration,"[4]; Patient 0015, Carcinoma of unknown origin, 0.35 mg, stable disease",84 days
same,Treatment Duration,"[4]; Patient 0017, Colorectal carcinoma, 0.50 mg, stable disease",126 days
same,Treatment Duration,"[4]; Patient 0018, Colorectal carcinoma, 0.50 mg, stable disease",74 days
same,Time on therapy of patient with sustained partial response,"[4]; Patient 20, metastatic myxoid liposarcoma",690 days
same,Nadir reduction in tumor size,"[4]; Patient 20, metastatic myxoid liposarcoma, June 2009",approximately 49%
same,Best response (RECIST),[4]; [7],partial response
same,Treatment Duration,[4]; [7],690 days
same,Fluorodeoxyglucose uptake (PET/CT),"[4]; Patient 20, November 2008",no fluorodeoxyglucose uptake in the remaining tumors
same,Treatment Duration,"[4]; Patient 0022, Cancer of the appendix, 1.15 mg, stable disease",84 days
same,Treatment Duration,"[4]; Patient 0024, Carcinoma of unknown origin, 0.50 mg, stable disease",336 days
same,Treatment Duration,"[4]; Patient 2001, Leiomyosarcoma, 0.15 mg, stable disease",178 days
same,Median overall survival,[4]; in vivo,283 days
same,Median time to disease progression,[4]; in vivo,51 days
same,Median treatment duration for patients with SD or PR,[4]; in vivo,126 days
same,Proliferation of tumor-cell cultures,[5],inhibits proliferation
same,Change in adiponectin levels,adiponectin; after 4 weeks of treatment at all dose levels,increased
same,Predicted increase in adiponectin expression levels relative to pretreatment,"adiponectin; at optimal dose, population-based pharmacokinetic/adiponectin modeling",> 90%
